Assay results published in ChEMBL document CHEMBL1152501, “Mannosylated saponins based on oleanolic and glycyrrhizic acids. Towards synthetic colloidal antigen delivery systems” (2009).

What was measured:
[1] = Immunostimulatory activity in C57BL/6 mouse BMDC assessed as increase in mean fluorescence intensity of MHC class2 expression at 10 ug relative to untreated control; assay type: functional
Procedure, shortened: (§1)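 Bone marrow stem cells from C57Bl/6 J mice grown 6 days in IMDM with 5% FBS, penicillin/streptomycin, glutamax, 2-mercaptoethanol and 20 ng/ml GM-CSF, 37 °C, 5% CO2. Seeded at 5 × 10^5 cells/mL and pulsed with formulations holding 10 µg saponin (cholesterol/phosphatidylcholine film hydration); LPS 10 µg/mL positive control. After 48 h, flow cytometry gated on propidium iodide-negative CD11c+ cells. MFI divided by medium-only MFI. Run 1–3 times.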

[2] = Immunostimulatory activity in C57BL/6 mouse BMDC assessed as increase in mean fluorescence intensity of CD86 expression at 10 ug relative to untreated control; assay type: functional; procedure, shortened: as §1

| Structure (SMILES) | fold change (FC) [1] | fold change (FC) [2] |
| --- | --- | --- |
| COC(=O)[C@H]1O[C@@H](O[C@H]2CC[C@]3(C)[C@H]4C(=O)C=C5[C@@H]6C[C@@](C)(C(=O)O)CC[C@]6(C)CC[C@@]5(C)[C@]4(C)CC[C@H]3C2(C)C)[C@H](O[C@@H]2O[C@H](C(=O)O)[C@@H](O)[C@H](O)[C@H]2O)[C@@H](O)[C@@H]1O | 1.5 | 0.9 |
| COC(=O)[C@H]1O[C@@H](O[C@H]2[C@H](O[C@H]3CC[C@]4(C)[C@H]5C(=O)C=C6[C@@H]7C[C@@](C)(C(=O)O)CC[C@]7(C)CC[C@@]6(C)[C@]5(C)CC[C@H]4C3(C)C)O[C@H](C(=O)O)[C@@H](O)[C@@H]2O)[C@H](O)[C@@H](O)[C@@H]1O | 1.4 | 0.9 |
| COC(=O)[C@H]1O[C@@H](O[C@H]2CC[C@]3(C)[C@H]4C(=O)C=C5[C@@H]6C[C@@](C)(C(=O)O[C@@H]7O[C@H](CO)[C@@H](O)[C@H](O)[C@H]7O)CC[C@]6(C)CC[C@@]5(C)[C@]4(C)CC[C@H]3C2(C)C)[C@H](O[C@@H]2O[C@H](C(=O)O)[C@@H](O)[C@H](O)[C@H]2O)[C@@H](O)[C@@H]1O | 1.3 | 1.3 |
| CC1(C)CC[C@]2(C(=O)O)CC[C@]3(C)C(=CC[C@@H]4[C@@]5(C)CC[C@H](O[C@H]6O[C@H](CO)[C@@H](O)[C@H](O)[C@@H]6O[C@H]6O[C@H](CO)[C@@H](O)[C@H](O)[C@@H]6O)C(C)(C)[C@@H]5CC[C@]43C)[C@@H]2C1 | 1.6 | 1.2 |
| CC1(C)CC[C@]2(C(=O)O[C@H]3O[C@H](CO)[C@@H](O)[C@H](O)[C@@H]3O[C@H]3O[C@H](CO)[C@@H](O)[C@H](O)[C@@H]3O[C@H]3O[C@H](CO)[C@@H](O)[C@H](O)[C@@H]3O)CC[C@]3(C)C(=CC[C@@H]4[C@@]5(C)CC[C@H](O[C@H]6O[C@H](CO)[C@@H](O)[C@H](O)[C@@H]6O[C@H]6O[C@H](CO)[C@@H](O)[C@H](O)[C@@H]6O[C@H]6O[C@H](CO)[C@@H](O)[C@H](O)[C@@H]6O)C(C)(C)[C@@H]5CC[C@]43C)[C@@H]2C1 | 1 | 0.9 |
| COC(=O)[C@H]1O[C@@H](O[C@H]2[C@H](O[C@H]3CC[C@]4(C)[C@H]5C(=O)C=C6[C@@H]7C[C@@](C)(C(=O)O[C@@H]8O[C@H](CO)[C@@H](O)[C@H](O)[C@H]8O)CC[C@]7(C)CC[C@@]6(C)[C@]5(C)CC[C@H]4C3(C)C)O[C@H](C(=O)O)[C@@H](O)[C@@H]2O)[C@H](O)[C@@H](O)[C@@H]1O | 1.1 | 1 |
| COC(=O)[C@H]1O[C@@H](O[C@H]2[C@H](O[C@H]3CC[C@]4(C)[C@H]5C(=O)C=C6[C@@H]7C[C@@](C)(C(=O)O)CC[C@]7(C)CC[C@@]6(C)[C@]5(C)CC[C@H]4C3(C)C)O[C@H](C(=O)OC)[C@@H](O)[C@@H]2O)[C@H](O)[C@@H](O)[C@@H]1O | 1.1 | 0.9 |
| CC1(C)CC[C@]2(C(=O)O)CC[C@]3(C)C(=CC[C@@H]4[C@@]5(C)CC[C@H](O[C@H]6O[C@H](CO)[C@@H](O)[C@H](O)[C@@H]6O[C@H]6O[C@H](CO)[C@@H](O)[C@H](O)[C@@H]6O[C@H]6O[C@H](CO)[C@@H](O)[C@H](O)[C@@H]6O)C(C)(C)[C@@H]5CC[C@]43C)[C@@H]2C1 | 1.1 | 0.8 |
| CC1(C)CC[C@]2(C(=O)O[C@H]3O[C@H](CO[C@H]4O[C@H](CO)[C@@H](O)[C@H](O)[C@@H]4O)[C@@H](O)[C@H](O[C@H]4O[C@H](CO)[C@@H](O)[C@H](O)[C@@H]4O)[C@@H]3O)CC[C@]3(C)C(=CC[C@@H]4[C@@]5(C)CC[C@H](O[C@H]6O[C@H](CO[C@H]7O[C@H](CO)[C@@H](O)[C@H](O)[C@@H]7O)[C@@H](O)[C@H](O[C@H]7O[C@H](CO)[C@@H](O)[C@H](O)[C@@H]7O)[C@@H]6O)C(C)(C)[C@@H]5CC[C@]43C)[C@@H]2C1 | 1.3 | 2 |
